Square brackets hold non-standard residues; d marks the D form. Peptide text beside a SMILES is read from it. Tic = O=C(O)[C@@H]1Cc2ccccc2CN1
Columns and labels:
Rattus norvegicus [1] = experiment: Antithrombotic activity in Wistar rat assessed as reduction of thrombus weight at 15 umol/kg, iv; type: functional
How it was run: (§1)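 Male Wistar rats (250–300 g) with an arteriovenous shunt: a polyethylene tube holding a thread joins the right carotid artery to the left jugular vein. Heparin sodium is injected through the tube, then vehicle (NS) or drug dissolved in NS and kept on ice. Blood flows for 15 min, and the wet thrombus on the thread is weighed. Analysis by ANOVA.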

Platelet [2] = experiment: Inhibition of adenosine diphosphate-induced pig platelet aggregation measured for 5 mins; type: functional, cell-based; conditions: Sus scrofa
Platelet [3] = experiment: Inhibition of arachidonic acid-induced pig platelet aggregation measured for 5 mins; type: functional, cell-based; conditions: Sus scrofa
Platelet [4] = experiment: Inhibition of platelet activating factor-induced pig platelet aggregation measured for 5 mins; type: functional, cell-based; conditions: Sus scrofa
Platelet [5] = experiment: Inhibition of thrombin-induced pig platelet aggregation measured for 5 mins; type: functional, cell-based; conditions: Sus scrofa
How it was run: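 Pig blood spun at 1000g for 10 min to give PRP and at 1500g for 10 min to give PPP. Platelets adjusted to 2×10⁸/ml with autologous PPP, and 0.5 ml is pre-mixed with NS or drug at six tenfold-spaced final concentrations. After baseline the agonist is added (thrombin final 0.1 U/ml). Optical aggregation is read at 37 °C for 5 min. Peak height is taken as maximal aggregation, and % inhibition is calculated against NS. Run in sextuplicate; IC50 from the concentration–inhibition curve.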

Rattus norvegicus [6] = experiment: Antithrombotic activity in iv dosed Wistar rat assessed as reduction of thrombus weight; type: functional, organism-based; how it was run: as §1
Rattus norvegicus [7] = experiment: Antithrombotic activity in Wistar rat assessed as reduction of thrombus weight at 30 nmol/kg, iv; type: functional; how it was run: as §1
Rattus norvegicus [8] = experiment: Antithrombotic activity in Wistar rat assessed as reduction of thrombus weight at 3 nmol/kg, iv; type: functional; how it was run: as §1
Rattus norvegicus [9] = experiment: Antithrombotic activity in Wistar rat assessed as reduction of thrombus weight at 0.3 nmol/kg, iv; type: functional; how it was run: as §1
Rattus norvegicus [10] = experiment: Antithrombotic activity in Wistar rat assessed as reduction of thrombus weight at 30 nmol/kg, po; type: functional
How it was run: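 Drug in NS (or NS alone, 0.6 ml) is given orally to male Wistar rats (250–300 g), then pentobarbital sodium 80.0 mg/kg ip. Thirty min later the right carotid artery and left jugular vein are exposed and joined by a heparinized thread-containing shunt. Blood flows for 15 min, and the wet thrombus is weighed. n=12; analysis by ANOVA.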

Rattus norvegicus [11] = experiment: Antithrombotic activity in Wistar rat assessed as reduction of thrombus weight at 0.03 nmol/kg, iv; type: functional; how it was run: as §1
Rattus norvegicus [12] = experiment: Antithrombotic activity in Wistar rat assessed as reduction of thrombus weight at 165 umol/kg, iv; type: functional; how it was run: as §1

SMILES | IC50 (Platelet [2]) | IC50 (Platelet [3]) | IC50 (Platelet [4]) | IC50 (Platelet [5]) | Activity (Rattus norvegicus [1]) | Activity (Rattus norvegicus [6]) | Activity (Rattus norvegicus [7]) | Activity (Rattus norvegicus [8]) | Activity (Rattus norvegicus [9]) | Activity (Rattus norvegicus [10]) | Activity (Rattus norvegicus [11]) | Activity (Rattus norvegicus [12])
O=C(O)[C@@H]1Cc2ccccc2CN1 |  |  |  |  | 21.52 mg |  |  |  |  |  |  | 
N=C(N)NCCC[C@H](NC(=O)[C@@H]1Cc2ccccc2CN1C(=O)[C@@H](N)CCCNC(=N)N)C(=O)O (H-Arg-[Tic]-Arg-OH) | 3.15 nM | 9.17 nM | 6.07 nM | 9.87 nM |  | Dose-dependent effect | 10.61 mg | 16.29 mg |  | 15.15 mg | 19.71 mg | 
NC(=O)C[C@H](NC(=O)[C@@H]1Cc2ccccc2CN1C(=O)[C@@H](N)CC(N)=O)C(=O)O (H-Asn-[Tic]-Asn-OH) | 3.07 nM | 8.28 nM | 5.39 nM | 8.43 nM |  |  | 17.95 mg |  |  | 16.88 mg |  | 
NC(=O)CC[C@H](NC(=O)[C@@H]1Cc2ccccc2CN1C(=O)[C@@H](N)CCC(N)=O)C(=O)O (H-Gln-[Tic]-Gln-OH) | 2.55 nM | 8.37 nM | 5.72 nM | 9.13 nM |  |  | 18.13 mg |  |  | 18.23 mg |  | 
N[C@@H](CCC(=O)O)C(=O)N1Cc2ccccc2C[C@H]1C(=O)N[C@@H](CCC(=O)O)C(=O)O (H-Glu-[Tic]-Glu-OH) | 2.19 nM | 9.86 nM | 4.19 nM | 10.3 nM |  |  | 18.95 mg |  |  |  |  | 
NCC(=O)N1Cc2ccccc2C[C@H]1C(=O)NCC(=O)O (H-Gly-[Tic]-Gly-OH) | 2.44 nM | 7.95 nM | 5.15 nM | 10.6 nM |  |  | 25.2 mg |  |  |  |  | 
N[C@@H](Cc1c[nH]cn1)C(=O)N1Cc2ccccc2C[C@H]1C(=O)N[C@@H](Cc1cnc[nH]1)C(=O)O (H-His-[Tic]-His-OH) | 2.84 nM | 9.38 nM | 5.57 nM | 10 nM |  |  | 20.91 mg |  |  |  |  | 
NCCCC[C@H](NC(=O)[C@@H]1Cc2ccccc2CN1C(=O)[C@@H](N)CCCCN)C(=O)O (H-Lys-[Tic]-Lys-OH) | 3.73 nM | 9.64 nM | 5.67 nM | 8.98 nM |  |  | 18.65 mg |  |  | 19.72 mg |  | 
N[C@@H](Cc1ccccc1)C(=O)N1Cc2ccccc2C[C@H]1C(=O)N[C@@H](Cc1ccccc1)C(=O)O (H-Phe-[Tic]-Phe-OH) | 2.23 nM | 7.84 nM | 4.92 nM | 8.87 nM |  |  | 22.51 mg |  |  |  |  | 
N[C@@H](Cc1ccc(O)cc1)C(=O)N1Cc2ccccc2C[C@H]1C(=O)N[C@@H](Cc1ccc(O)cc1)C(=O)O (H-Tyr-[Tic]-Tyr-OH) | 2.58 nM | 8.83 nM | 4.52 nM | 9.84 nM |  |  | 18.79 mg |  |  |  |  | 
CC(=O)Oc1ccccc1C(=O)O [ASPIRIN] |  |  |  |  |  |  |  |  |  |  |  | 13.22 mg

More lines, main results first:

IC50 (Platelet [2]) | IC50 (Platelet [3]) | IC50 (Platelet [4]) | IC50 (Platelet [5]) | SMILES | Activity (Rattus norvegicus [1]) | Activity (Rattus norvegicus [6]) | Activity (Rattus norvegicus [7]) | Activity (Rattus norvegicus [8]) | Activity (Rattus norvegicus [9]) | Activity (Rattus norvegicus [10]) | Activity (Rattus norvegicus [11]) | Activity (Rattus norvegicus [12])
2.36 nM | 8.73 nM | 5.6 nM | 9.48 nM | C[C@H](N)C(=O)N1Cc2ccccc2C[C@H]1C(=O)N[C@@H](C)C(=O)O |  | Dose-dependent effect | 17.12 mg | 23.35 mg | 29.77 mg | 18.89 mg |  | 
3.48 nM | 9.55 nM | 4.37 nM | 11.1 nM | N[C@@H](CC(=O)O)C(=O)N1Cc2ccccc2C[C@H]1C(=O)N[C@@H](CC(=O)O)C(=O)O (H-Asp-[Tic]-Asp-OH) |  |  | 20.49 mg |  |  |  |  | 
3.26 nM | 8.18 nM | 6.32 nM | 9.64 nM | N[C@@H](CS)C(=O)N1Cc2ccccc2C[C@H]1C(=O)N[C@@H](CS)C(=O)O (H-Cys-[Tic]-Cys-OH) |  |  | 19.35 mg |  |  |  |  | 
2.89 nM | 8.92 nM | 5.64 nM | 11.3 nM | CC[C@H](C)[C@H](N)C(=O)N1Cc2ccccc2C[C@H]1C(=O)N[C@H](C(=O)O)[C@@H](C)CC (H-Ile-[Tic]-Ile-OH) |  |  | 24.3 mg |  |  |  |  | 
2.57 nM | 8.17 nM | 5.03 nM | 10 nM | CC(C)C[C@H](NC(=O)[C@@H]1Cc2ccccc2CN1C(=O)[C@@H](N)CC(C)C)C(=O)O (H-Leu-[Tic]-Leu-OH) |  |  | 19.53 mg |  |  |  |  | 
3.42 nM | 8.19 nM | 4.91 nM | 9.99 nM | CSCC[C@H](NC(=O)[C@@H]1Cc2ccccc2CN1C(=O)[C@@H](N)CCSC)C(=O)O (H-Met-[Tic]-Met-OH) |  |  | 19.36 mg |  |  |  |  | 
2.17 nM | 7.99 nM | 5.36 nM | 10.2 nM | N[C@@H](CO)C(=O)N1Cc2ccccc2C[C@H]1C(=O)N[C@@H](CO)C(=O)O (H-Ser-[Tic]-Ser-OH) |  |  | 20.97 mg |  |  |  |  | 
2.89 nM | 10 nM | 4.14 nM | 10.8 nM | C[C@@H](O)[C@H](N)C(=O)N1Cc2ccccc2C[C@H]1C(=O)N[C@H](C(=O)O)[C@@H](C)O (H-Thr-[Tic]-Thr-OH) |  | Dose-dependent effect | 14.32 mg | 20.95 mg | 28.63 mg | 17.53 mg |  | 
2.57 nM | 9.08 nM | 5.87 nM | 9.25 nM | CC(C)[C@H](N)C(=O)N1Cc2ccccc2C[C@H]1C(=O)N[C@H](C(=O)O)C(C)C (H-Val-[Tic]-Val-OH) |  |  | 19.42 mg |  |  |  |  | 
